Experimental data taken from PubChem BioAssay AID624316 (Broad Institute, 2012).
Several values for one entry are separate records, joined by “and”; a condition that tells them apart may be missing. Equal values may be shown once. Activity calls are given as the source filed them.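 How the source made its calls: active means compounds lowering reporter light with a fitted AC50 at or below twice their top valid dose; inconclusive means flat partial inhibition or an unreliable curve fit; inactive means the rest.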

These molecules were tested on SK-MEL-5 TRPM1 promoter luciferase reporter, 24 h (assay: decrease of TRPM1 reporter luminescence in SK-MEL-5 – cell-based, dry powder samples, set 4, MITF inhibitor project, dose response (AID 624316)).
Method in brief: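 incubation = compound added 24 h post-plating, 24 h exposure at 37 °C | test system = SK-MEL-5 melanoma line stably carrying TRPM1 promoter–luciferase reporter | medium = phenol-red-free DMEM, 10% FBS | dosing = compounds pinned into wells as DMSO solutions | technique = luciferase luminescence with SteadyGlo, 5 min room temperature | benchmarks = parthenolide as positive control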

Row | Compound | AC50
1 | O=C(NC1=C(N2CCOCC2)C(=O)c2ccccc2C1=O)c1ccc(Br)cc1 | 11.3 µM
2 | C=CCNC1=C(N(C)C(C)=O)C(=O)c2ccccc2C1=O | 0.107 µM
3 | C[C@@H](NC1=C(Nc2ccccc2)C(=O)c2ccccc2C1=O)c1ccccc1 | 9.76 µM
4 | Cc1ccc(C(=O)NC2=C(c3ccc(OC(F)(F)F)cc3)C(=O)c3ccccc3C2=O)o1 | 15.4 µM
5 | C=CCNC1=C(NCCN(CC)CC)C(=O)c2ccccc2C1=O | 1.75 µM
6 | COc1ccc(S(=O)(=O)N(C(C)=O)c2ccc(OC(C)=O)c3ccccc23)cc1[N+](=O)[O-] | 6.67 µM
7 | COc1ccc(C2=C(NC(=O)c3ccc(Cl)cc3)C(=O)c3ccccc3C2=O)cc1 | 16.4 µM
8 | COc1cccc(-c2cc(C(=O)NC3=C(Cl)C(=O)c4ccccc4C3=O)ccc2OC)c1 | 3.3 µM
9 | CCN1CCN(C2=C(Nc3ccccc3)C(=O)c3ccccc3C2=O)CC1 | 0.689 µM
10 | O=C1C(Nc2ccccc2)=C(N2CCN(c3ccccc3)CC2)C(=O)c2ccccc21 | 8.06 µM
11 | CC1CCN(CC(CS(=O)(=O)c2ccc([N+](=O)[O-])cc2)N2CCC(C)CC2)CC1 (stereo not drawn) | 4.72 µM
12 | O=C(NC1=C(c2ccccc2)C(=O)c2ccccc2C1=O)c1ccco1 | 8.11 µM
13 | O=C1C(NS(=O)(=O)c2ccccc2)=C(N2CCOCC2)C(=O)c2ccccc21 | 18.5 µM
14 | COC1=C(NS(=O)(=O)c2ccccc2)C(=O)c2ccccc2C1=O | 6.65 µM
15 | O=C1C(NS(=O)(=O)c2ccc(Br)cc2)=C(N2CCCCC2)C(=O)c2ccccc21 | 14.2 µM
16 | NC1=C(NC(=O)c2ccccc2)C(=O)c2ccccc2C1=O | 4.37 µM
17 | COc1ccc(C2=C(NC(C)=O)C(=O)c3ccccc3C2=O)cc1 | 5.44 µM
18 | NC1=CC(=O)c2ccccc2C1=O | 1.41 µM
19 | CCN1CCN(C2=C(N(C)C(C)=O)C(=O)c3ccccc3C2=O)CC1 | 0.367 µM
20 | CCN1CCN(C2=C(NS(=O)(=O)c3cccs3)C(=O)c3ccccc3C2=O)CC1 | 1.73 µM
21 | O=C(NC1=C(c2ccc(OC(F)(F)F)cc2)C(=O)c2ccccc2C1=O)c1ccccc1F | 17.1 µM
22 | CC(=O)N(C)C1=C(N2CCOCC2)C(=O)c2ccccc2C1=O | 1.89 µM
23 | O=C(NC1=C(c2ccc(OC(F)(F)F)cc2)C(=O)c2ccccc2C1=O)c1ccccc1 | 32 µM
24 | C=CCNC1=C(NCCCN(CC)CC)C(=O)c2ccccc2C1=O | 3.12 µM
25 | CC(=O)NC1=C(c2cccc(Cl)c2)C(=O)c2ccccc2C1=O | 3.93 µM
26 | CCN1c2ccccc2NC2N=C(OC)C(c3ccccc3)C21 (stereo not drawn) | 2.5 µM

Row | Compound | AC50
27 | COc1ccc(C(=O)NC2=C(c3ccccc3)C(=O)c3ccccc3C2=O)cc1 | 10.9 µM
28 | Cc1ccc(C(=O)NC2=C(c3ccccc3)C(=O)c3ccccc3C2=O)o1 | 4.8 µM
29 | COc1ccc(C2=C(NC(=O)c3ccc(OC)cc3-c3cccc(OC)c3)C(=O)c3ccccc3C2=O)cc1 | > 70 µM (inactive)
30 | O=C1C(NS(=O)(=O)c2ccc(Br)s2)=C(N2CCOCC2)C(=O)c2ccccc21 | 19.9 µM
31 | O=C1C(NS(=O)(=O)c2ccc(Br)cc2)=C(c2ccccc2)C(=O)c2ccccc21 | 24 µM
32 | Cc1nc2ccccc2n1/N=C/c1ccc([N+](=O)[O-])s1 | 1.86 µM
33 | O=C(NC1=C(N2CCN(c3ccccc3)CC2)C(=O)c2ccccc2C1=O)c1ccccc1 | 15 µM
34 | CC(=O)NC1=C(c2ccc(Oc3ccccc3)cc2)C(=O)c2ccccc2C1=O | 14.8 µM
35 | C=CCNC1=C(N2CCN(CC)CC2)C(=O)c2ccccc2C1=O | 4.12 µM
36 | COc1ccc(C2=C(N)C(=O)c3ccccc3C2=O)cc1 | 25.1 µM
37 | CN1CCN(C2=C(NS(=O)(=O)c3ccccc3)C(=O)c3ccccc3C2=O)CC1 | 0.614 µM
38 | O=C(NC1=C(N2CCOCC2)C(=O)c2ccccc2C1=O)c1ccccc1 | 6 µM
39 | CCN1CCN(C2=C(NS(=O)(=O)c3ccc(Br)s3)C(=O)c3ccccc3C2=O)CC1 | 4.1 µM
40 | COc1ccc(C2=C(NC(=O)c3ccc4ccccc4c3)C(=O)c3ccccc3C2=O)cc1 | > 70 µM (inactive)
41 | O=C(NC1=C(N2CCSCC2)C(=O)c2ccccc2C1=O)c1ccccc1 | 3.61 µM
42 | C=CCNC1=C(NC(=O)c2ccccc2)C(=O)c2ccccc2C1=O | 11.7 µM
43 | O=C1C(NS(=O)(=O)c2ccc(Br)cc2)=C(N2CCN(c3ccccc3)CC2)C(=O)c2ccccc21 | 17.1 µM
44 | O=C1C(Nc2ccccc2)=C(N2CCCCC2)C(=O)c2ccccc21 | 2.78 µM
45 | C=C1C(=O)OC2C1CC/C(C)=C\CCC1(C)OC21 (stereo not drawn) | 4.91 µM
46 | C=CCNC1=C(NS(=O)(=O)c2ccc(Br)cc2)C(=O)c2ccccc2C1=O | 7.27 µM
47 | CN1CCN(C2=C(NS(=O)(=O)c3cccs3)C(=O)c3ccccc3C2=O)CC1 | 2.06 µM
48 | O=C1C(Nc2ccccc2)=C(N2CCOCC2)C(=O)c2ccccc21 | 5.81 µM and 4.63 µM
49 | C=CCNC1=C(N2CCOCC2)C(=O)c2ccccc2C1=O | 1.54 µM
50 | O=C(NC1=C(N2CCCCC2)C(=O)c2ccccc2C1=O)c1ccc(Br)cc1 | 36.2 µM
51 | COc1ccc(C2=C(NC(=O)c3ccccc3OC)C(=O)c3ccccc3C2=O)cc1 | 15.7 µM
52 | CCN1CCN(C2=C(NC(=O)c3ccc(Br)cc3)C(=O)c3ccccc3C2=O)CC1 | 0.566 µM

Row | Compound | AC50
53 | O=C(NC1=C(c2ccccc2)C(=O)c2ccccc2C1=O)c1ccc(Br)cc1 | 12.3 µM
54 | C=CCNC1=C(Cl)C(=O)c2ccccc2C1=O | 1.67 µM and 2.18 µM
55 | CCN1CCN(C2=C(NS(=O)(=O)c3ccc(Br)cc3)C(=O)c3ccccc3C2=O)CC1 | 4.06 µM
56 | O=C1C(NS(=O)(=O)c2cccs2)=C(N2CCCCC2)C(=O)c2ccccc21 | 21.7 µM
57 | COc1cccc(C2=C(NC(=O)c3ccccc3)C(=O)c3ccccc3C2=O)c1 | 13.9 µM
58 | O=C1C(NS(=O)(=O)c2ccc(Br)cc2)=C(N2CCSCC2)C(=O)c2ccccc21 | 9.91 µM
59 | C=CCNC1=C(N2CCCCC2)C(=O)c2ccccc2C1=O | 0.538 µM
60 | CC(=O)NC1=C(c2ccc(Cl)cc2)C(=O)c2ccccc2C1=O | 5.17 µM
61 | O=C1C(Nc2ccccc2)=C(NS(=O)(=O)c2ccccc2[N+](=O)[O-])C(=O)c2ccccc21 | 29 µM
62 | CN1CCN(C2=C(NS(=O)(=O)c3ccc(Br)s3)C(=O)c3ccccc3C2=O)CC1 | 2.57 µM
63 | COc1ccc(C(=O)NC2=C(c3ccc(OC)cc3)C(=O)c3ccccc3C2=O)cc1 | 8.59 µM
64 | CN1CCN(C2=C(Nc3ccccc3)C(=O)c3ccccc3C2=O)CC1 | 4.78 µM
65 | O=C1C(NS(=O)(=O)c2cccs2)=C(N2CCOCC2)C(=O)c2ccccc21 | 9.86 µM
66 | O=C(CNc1cccc2ccccc12)N/N=C/c1ccc([N+](=O)[O-])o1 | 1.67 µM
67 | COc1ccc(C2=C(NC(=O)c3cccc(Cl)c3)C(=O)c3ccccc3C2=O)cc1 | 19.9 µM
68 | CCN(CC)CCCNC1=C(N(C)C(C)=O)C(=O)c2ccccc2C1=O | 0.188 µM
69 | C=CCNC1=C(Nc2ccccc2)C(=O)c2ccccc2C1=O | 12.4 µM
70 | COc1ccc(C2=C(NC(=O)c3ccccc3Cl)C(=O)c3ccccc3C2=O)cc1 | 6.21 µM
71 | CC(=O)NC1=C(c2ccccc2)C(=O)c2ccccc2C1=O | 5.51 µM
72 | O=C(NC1=C(Cl)C(=O)c2ccccc2C1=O)c1ccccc1 | 0.854 µM
73 | O=C(NC1=C(N2CCCCC2)C(=O)c2ccccc2C1=O)c1ccccc1 | 25.6 µM
74 | NC1=C(c2ccccc2)C(=O)c2ccccc2C1=O | 7.61 µM
75 | O=C(NC1=C(N2CCSCC2)C(=O)c2ccccc2C1=O)c1ccc(Br)cc1 | 8.75 µM
76 | NC1=C(c2ccc(OC(F)(F)F)cc2)C(=O)c2ccccc2C1=O | 16.3 µM
77 | O=C1C=C(Nc2ccccc2)C(=O)c2ccccc21 | 4.07 µM
78 | CC(=O)N(C)C1=C(N2CCCCC2)C(=O)c2ccccc2C1=O | 0.7 µM

Row | Compound | AC50
79 | COc1ccc(C2=C(NC(=O)c3cccc(OC)c3)C(=O)c3ccccc3C2=O)cc1 | 11.4 µM
80 | CN1CCN(C2=C(NC(=O)c3ccccc3)C(=O)c3ccccc3C2=O)CC1 | 0.508 µM
81 | C=CCNC1=C(N2CCSCC2)C(=O)c2ccccc2C1=O | 2.81 µM
82 | C=CCNC1=C(N2CCN(C)CC2)C(=O)c2ccccc2C1=O | 3.74 µM
83 | CN1CCN(C2=C(NC(=O)c3ccc(Br)cc3)C(=O)c3ccccc3C2=O)CC1 | 0.921 µM
84 | O=C(NC1=C(c2ccc(Oc3ccccc3)cc2)C(=O)c2ccccc2C1=O)c1ccccc1 | > 70 µM (inactive)
85 | O=C1C(NS(=O)(=O)c2ccc(Br)cc2)=C(N2CCOCC2)C(=O)c2ccccc21 | 6.87 µM
86 | CCN(CC)CCCNC1=C(Nc2ccccc2)C(=O)c2ccccc2C1=O | 2.38 µM
87 | O=C1C(NS(=O)(=O)c2ccc(Br)cc2)=C(c2ccc(OC(F)(F)F)cc2)C(=O)c2ccccc21 | 12 µM
88 | O=C(NC1=C(c2ccc(OC(F)(F)F)cc2)C(=O)c2ccccc2C1=O)c1ccco1 | 21 µM
89 | O=C(NC1=C(c2ccc(OC(F)(F)F)cc2)C(=O)c2ccccc2C1=O)c1ccc(Br)cc1 | 20.5 µM
90 | CCN1CCN(C2=C(NC(=O)c3ccccc3)C(=O)c3ccccc3C2=O)CC1 | 0.582 µM
91 | O=C1C(NS(=O)(=O)c2ccc(Br)s2)=C(N2CCCCC2)C(=O)c2ccccc21 | 19.3 µM
92 | O=C1C(Nc2ccccc2)=C(N2CCSCC2)C(=O)c2ccccc21 | 7.75 µM
93 | CCN(CC)CCCCNC1=C(Nc2ccccc2)C(=O)c2ccccc2C1=O | 2.87 µM
94 | O=C1C(NCCCN2CCOCC2)=C(Nc2ccccc2)C(=O)c2ccccc21 | 4.03 µM
95 | C=CCNC1=C(NCCCN2CCOCC2)C(=O)c2ccccc2C1=O | 7.39 µM
96 | O=C1C(NS(=O)(=O)c2ccccc2)=C(N2CCCCC2)C(=O)c2ccccc21 | 28.3 µM
97 | C=CCNC1=C(NS(=O)(=O)c2cccs2)C(=O)c2ccccc2C1=O | 12 µM
98 | O=C(NC1=C(c2ccccc2)C(=O)c2ccccc2C1=O)c1ccccc1 | 6.77 µM
99 | O=C1C(NS(=O)(=O)c2ccc(Br)s2)=C(N2CCSCC2)C(=O)c2ccccc21 | 20.5 µM
100 | CCN(CC)CCNC1=C(Nc2ccccc2)C(=O)c2ccccc2C1=O | 1.66 µM
101 | CC(=O)N(C)C1=C(N2CCN(C)CC2)C(=O)c2ccccc2C1=O | 0.372 µM
102 | CC(=O)NC1=C(c2ccc3c(c2)oc2ccccc23)C(=O)c2ccccc2C1=O | 1.59 µM
103 | COc1ccc(C(=O)NC2=C(c3ccc(OC(F)(F)F)cc3)C(=O)c3ccccc3C2=O)cc1 | 35.5 µM
